Compounds with a hit are over-represented: about 3.5% of the library has one in this group of screens.
ERAP1 HTS inh = inhibitors of human ERAP1 aminopeptidase | recombinant ERAP1, Leu-AMC fluorescence, 60 min | inhibition, % at 10.7 µM | 340,000 compounds, 0.15% hits | Q9NZ08 | AID 652197;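 active means mean replicate inhibition of at least 30%, or all replicates individually reaching that 30% level; inactive means mean below 30% and not every replicate reaching it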;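 further: 0% = neutral control wells and 100% = L-leucinethiol positive control wells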
Target sequence (Q9NZ08 whole entry, looked up): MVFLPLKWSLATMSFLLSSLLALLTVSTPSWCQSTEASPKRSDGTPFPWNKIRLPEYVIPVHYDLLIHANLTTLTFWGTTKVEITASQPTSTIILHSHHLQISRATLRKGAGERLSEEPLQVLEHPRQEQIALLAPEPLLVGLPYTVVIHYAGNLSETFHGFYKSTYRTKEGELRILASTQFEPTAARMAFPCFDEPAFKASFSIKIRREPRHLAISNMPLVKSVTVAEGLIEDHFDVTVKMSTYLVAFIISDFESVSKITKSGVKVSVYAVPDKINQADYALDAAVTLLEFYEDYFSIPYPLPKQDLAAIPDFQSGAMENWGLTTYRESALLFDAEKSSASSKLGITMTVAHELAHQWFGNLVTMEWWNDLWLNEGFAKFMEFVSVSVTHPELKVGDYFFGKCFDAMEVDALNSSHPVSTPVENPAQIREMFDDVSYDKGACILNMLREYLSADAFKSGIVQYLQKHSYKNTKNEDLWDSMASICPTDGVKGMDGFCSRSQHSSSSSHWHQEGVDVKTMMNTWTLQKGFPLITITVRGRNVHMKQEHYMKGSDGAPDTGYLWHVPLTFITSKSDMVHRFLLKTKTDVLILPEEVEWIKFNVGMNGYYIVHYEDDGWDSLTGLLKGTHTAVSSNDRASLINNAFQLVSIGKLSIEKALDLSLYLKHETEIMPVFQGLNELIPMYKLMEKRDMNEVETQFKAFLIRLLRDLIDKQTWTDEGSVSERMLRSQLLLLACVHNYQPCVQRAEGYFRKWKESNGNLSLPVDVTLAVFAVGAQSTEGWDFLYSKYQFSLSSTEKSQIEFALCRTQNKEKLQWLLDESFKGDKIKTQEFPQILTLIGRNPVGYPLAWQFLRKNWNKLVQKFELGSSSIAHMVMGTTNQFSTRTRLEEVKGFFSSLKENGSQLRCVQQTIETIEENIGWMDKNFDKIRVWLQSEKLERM
Env fusion inh = HIV envelope-mediated fusion inhibition. HeLa-JRFL Env/CEM21 cell fusion, luciferase. inhibition, % at 12.3 µM. 360,000 compounds, 1.1% hits;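 active means mean replicate inhibition score of at least 50 and every replicate individually at or above 50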;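 further: 0% = plate neutral controls and 100% = maraviroc near 300 nM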
Cneo AK release = causes C. neoformans cell lysis | adenylate kinase release luminescence, 4 h; normalised: neutral wells 0, clomiphene wells 100 | lysis activity, % at 15 µM | 360,000 compounds, 0.2% hits;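 active means mean lysis activity across replicates of at least 80%, whatever share of replicates individually reach that level; inactive means mean lysis activity below 80%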
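Schedule: static 4 h at 37 °C with compound, 1 h detection; system: C. neoformans cells; benchmarks: Clomiphene as positive control; buffer or medium: fresh YPD medium; measure: luminescence rise reflecting yeast cell lysis; measured by: luminescent adenylate kinase detection reagent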
Wnt bcat act = activators of Wnt/beta-catenin signaling. 300,000 compounds, 1.2% hits. Wnt/beta-catenin reporter cell assay, activator, plate reader. activation, % at 9.35 µM; in the data active means activation above about 30%, passing the limit was not always enough;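 further: 0% = neutral control wells and 100% = positive control wells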
MITF TRPM1 HTS = activators of MITF-driven TRPM1 promoter activity in SK-MEL-5 cells. SK-MEL-5 TRPM1-promoter luciferase, 24 h; % of positive control, neutral wells = 0. activation, % at 12.5 µM. 300,000 compounds, 0.75% hits. AID 588334;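 active means mean activation of at least 80% with every replicate also reaching 80%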;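 further: 0% = neutral control wells and 100% = parthenolide positive control wells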
esBAF inh = inhibitors of esBAF chromatin remodeling in mouse ES cells | Bmi1-luciferase knock-in reporter, 24 h; 100% = twice the neutral-well signal | reporter increase, % at 12.5 µM | 350,000 compounds, 2% hits; in the data active means activation above about 40%;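 further: 0% = median of the plate's neutral control wells and 100% = double that signal; a rise in the Bmi1 reporter signal indicates esBAF inhibition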
* = called active by the depositor; ? = inconclusive; · = no result given; [ ] = dose if it differs, or a comment.

SMILES | ERAP1 HTS inh | Env fusion inh | Cneo AK release | Wnt bcat act | MITF TRPM1 HTS | esBAF inh
COC(=O)[C@@]1(C)[C@H]2C(=O)N(Cc3ccccc3)C(=O)[C@H]2[C@H]2CN=C(SCc3ccc(C#N)cc3)N21 | 7 | 75* | 1 | -1 | 3 | 0
COc1ccc(C(=O)c2ccc(Cl)cc2)cc1 | · | · | 0 | 1 | · | 46*
COc1ccc(-c2cc(C(F)(F)F)nc(SCC(=O)NCc3cccs3)n2)cc1 | · | 56* | 2 | · | 9 | 1
CC(=O)N(C)C[C@H]1Oc2ncc(C3=CCCC3)cc2C(=O)N([C@H](C)CO)C[C@H]1C | 3 | 5[16.7 µM] | -1 | · | · | -5
Cc1nn(-c2ccccc2)c(C)c1C(=O)OCC(=O)N(C)c1ccccc1 | -2 | 15 | -4 | -2 | 9 | 13
CC(Sc1cnc2ccccc2n1)C(=O)O (stereo unspecified) | · | -13 | 6 | 1 | 4 | ·
C/C(=N\O)c1cccc(Br)c1 | 3 | -10 | · | 0 | 11 | -3
CCCCCCCSc1ncnc2[nH]ncc12 | 0 | -9 | -2 | 3 | 24 | 70*
O=C(O)c1ccc(/C=N/N2CCN(Cc3ccc(Cl)cc3)CC2)cc1 | 11 | 27 | · | 6 | 8 | ·
O=C(Nc1ccccc1)Nc1cccc2cccnc12 | · | -165 | · | · | · | 85*
COc1ccc(N(CC(=O)NCCSCc2ccc(Cl)cc2)S(C)(=O)=O)cc1Cl | 1 | 121* | -1 | -3 | 10 | -6
C[C@H](CO)N1C[C@H](C)[C@@H](CN(C)S(=O)(=O)c2cn(C)cn2)OCCCC[C@H](C)Oc2ccc(NC(=O)CCCCCC(=O)Nc3ccccc3N)cc2C1=O | -1 | 6[16.7 µM] | -4 | · | · | 0
COc1ccc2[nH]c3c(c2c1)CCNC3=O | 0 | ? | 0 | -5 | -15 | 0
Cc1cccn2c(=O)c3cc(C(=O)NCc4ccccc4)c(=N)n(CCCN4CCOCC4)c3nc12 | -54 | -1 | 6 | 0 | 13 | 2
S=C(c1ccc(-c2ccccc2)cc1)N1CCOCC1 | -3 | 63* | -6 | 2 | · | -66
COc1cccc(NC(=O)N2C[C@H](O)COC[C@H]3O[C@H](CC(=O)NC4CCCC4)CC[C@@H]32)c1 | 0 | · | -4 | · | · | 1
Cn1c(Cl)c(C(=O)Nc2ccccc2)c2ccccc21 | · | · | -1 | · | -6 | 14
CN(C)CC(=O)Nc1ccc2c(c1)[C@H]1C[C@H](CC(=O)NCCc3ccccc3)O[C@@H](CO)[C@H]1O2 | -2 | 38[16.7 µM] | 4 | · | · | 1
COC(=O)c1ccc(-c2cc3onc(-c4ccccc4)c3c(=O)n2C)cc1 | 4 | -5 | 1 | 31* | 39 | 39
Cc1ccc(S(=O)(=O)NN=Cc2ccccc2Cl)cc1 | -3 | 11 | 1 | 34* | · | -6
Cc1ccc2cc(CN(CC3CCCO3)S(=O)(=O)c3ccccc3)c3nnnn3c2c1 (stereo unspecified) | -8 | 4 | -2 | 1 | 2 | 8
O=S(=O)(N/N=C1/CC(c2ccccc2)Oc2ccccc21)c1ccc(Br)cc1 (stereo unspecified) | · | -3 | 14 | · | · | 4
O=C(N[C@H]1CC[C@@H](CCNC(=O)C2CCC2)O[C@@H]1CO)c1ccccn1 | 2 | 14[16.7 µM] | -1 | · | · | -3
CCC(=O)Nc1ccc2c(c1)OC[C@@H](C)N(C(=O)C1CC1)C[C@H](C)[C@H](OC)CN(C)C2=O | -1 | · | · | · | · | ·
Cc1ccc(S(=O)(=O)N(C)C[C@@H]2OCc3ccccc3-c3c(n(C)c4ccccc34)C(=O)N([C@H](C)CO)C[C@@H]2C)cc1 | 0 | 95* | · | -3 | · | 2
SMILES | ERAP1 HTS inh | Env fusion inh | Cneo AK release | Wnt bcat act | MITF TRPM1 HTS | esBAF inh
CC(C)c1cc(C(=O)NCCc2ccccc2)no1 | · | -32 | · | 39* | 65 | 24
Cc1onc(-c2ccccc2)c1C(=O)Nc1ncc([N+](=O)[O-])s1 | 5 | 72* | -1 | -10 | -3 | -14
O=C(/C=C/c1cccs1)Nc1cccc(NC(=O)/C=C/c2cccs2)n1 | 0 | -18 | -22 | 11 | 10 | ?
COc1ccc(OC)c(/C=N/NC(=O)c2cc[n+](CC(=O)c3ccccc3)cc2)c1 | 37* | · | 4 | 0 | 3 | -9
COc1ccccc1S(=O)(=O)N[C@@H]1CC[C@H](CCn2cc(C3CC3)nn2)O[C@H]1CO | -1 | 3[16.7 µM] | -2 | · | · | -2
O=[N+]([O-])c1cccc(C=NNc2ccccc2)c1 | -1 | · | -2 | -3 | 61 | ?
O=c1c2ccccc2oc2cc(C#Cc3ccccn3)ccc12 | -1 | -350 | -1 | 34* | 25 | -25
CN(C)c1ccc(-c2nnc(-c3cccs3)o2)cc1 | -1 | -126 | · | ? | 15 | ·
C[C@@H]1CN([C@H](C)CO)C(=O)c2cc(C#CC3CCCC3)cnc2O[C@H]1CN(C)C(=O)c1ccncc1 | 0 | -5[16.7 µM] | -1 | · | · | 12
Clc1ccc2nc(CSCc3ccccc3)cn2c1 | 4 | -128 | · | 67* | 51 | ·
COc1ccc(S(=O)(=O)N(C)C[C@H]2Oc3ccc(NC(=O)C4CCCCC4)cc3CC(=O)N([C@@H](C)CO)C[C@@H]2C)cc1 | -2 | 10[16.7 µM] | 6 | · | · | 0
Cc1c(C(=O)Nc2ccc3c(c2)OCO3)oc2ccccc12 | -4 | -64 | -4 | 27 | 42 | 50*
Fc1ccc(NC(=S)N2CCCN(c3ccc(C(F)(F)F)cn3)CC2)c(F)c1 | · | 61* | 3 | -4 | -43 | -22
COc1ccc(C(=O)Nc2ccc3c(c2)OC[C@@H](C)N(Cc2cocn2)C[C@@H](C)[C@@H](OC)CN(C)C3=O)cc1 | -1 | 3[16.7 µM] | 53 | · | · | 3
CN1[C@@H]2Cn3c(ccc(-c4ccccc4)c3=O)[C@H]1[C@@H](C(=O)Nc1nccs1)[C@@H]2CO | 1 | · | 4 | · | · | 0
CC(C(=O)N1CCN(C(=O)c2ccco2)CC1)n1sc2ccccc2c1=O (stereo unspecified) | 1 | 3 | -1 | 2 | 3 | 3
O=C(C[C@H]1CC[C@@H](NC(=O)c2ccccc2)[C@H](CO)O1)NCc1ccc(Oc2ccccc2)cc1 | -5 | 66*[16.7 µM] | 0 | · | · | 9
CCC(=O)N1CC[C@@H]2[C@@H](CO)Nc3ccc(-c4ccc(OC)cc4)cc3[C@@H]21 | · | · | -18 | · | · | -5
CC1CCCN(C(=O)c2ccc(S(=O)(=O)N3CCC(c4nc5ccccc5s4)CC3)cc2)C1 (stereo unspecified) | · | 68* | -1 | · | -10 | 4
Cc1nc(-c2ccc(C(=O)Nc3ccc(F)cc3)cc2)cs1 | 1 | -36 | · | 43* | 10 | -16
COc1ccc(Cl)cc1NC(=O)Nc1cnccn1 | -2 | 71* | 4 | 3 | -33 | ·
CN(C)S(=O)(=O)c1cccc(NC(=O)C2Cc3ccccc3CN2C(=O)c2ccco2)c1 (stereo unspecified) | -1 | 5 | 0 | 2 | -4 | 44*
COc1cccc(C(=O)NC2=NCCS2)c1 | · | -18 | -4 | 44* | · | -31
COc1ccc(NC(=O)N(C)C[C@@H]2Oc3ncc(C#C[C@@H](C)O)cc3C(=O)N([C@H](C)CO)C[C@H]2C)cc1 | 2 | 1[16.7 µM] | -5 | · | · | -6
O=C(Oc1ccc(-c2ccccc2)cc1)N1CCOCC1 | · | -78 | -2 | · | 86* | 62*
